Measured values from ChEMBL document CHEMBL5376013, “Design, synthesis and biological evaluation of novel morpholinopyrimidine-5-carbonitrile derivatives as dual PI3K/mTOR inhibitors” (RSC Med Chem, 2024).

Key:
Assay type in all cases: functional
Conditions in all cases: read-out: GI
NCI-H460 = assay: Antitumor activity against human NCI-H460 cells assessed as growth inhibition at 10 uM relative to control
Procedure, shortened: (§1)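 After drug addition, plates were incubated 48 h at 37 °C under 5% CO2. Adherent cells were fixed with cold TCA (10% final, 60 min, 4 °C) and suspension cells with 16% final TCA. Staining used 0.4% SRB in 1% acetic acid, solubilized in 10 mM trizma, read at A515. Percent growth was calculated from time-zero, control and treated absorbances.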

OVCAR-8 = assay: Antitumor activity against human OVCAR-8 cells assessed as growth inhibition at 10 uM relative to control; procedure, shortened: as §1
DU-145 = assay: Antitumor activity against human DU-145 cells assessed as growth inhibition at 10 uM relative to control; procedure, shortened: as §1
K562 = assay: Antitumor activity against human K562 cells assessed as growth inhibition at 10 uM relative to control; procedure, shortened: as §1
CAKI-1 = assay: Antitumor activity against human CAKI-1 cells assessed as growth inhibition at 10 uM relative to control; procedure, shortened: as §1
TK-10 = assay: Antitumor activity against human TK-10 cells assessed as growth inhibition at 10 uM relative to control
Procedure, shortened: (§2)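 Drug exposure 48 h at 37 °C, 5% CO2. Adherent cells fixed with cold TCA (10% final), suspension cells with TCA (16% final). Stained with 0.4% SRB in 1% acetic acid, dissolved in 10 mM Tris, A515. Growth relative to time-zero and untreated control.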

MCF7 = assay: Antitumor activity against human MCF7 cells assessed as growth inhibition at 10 uM relative to control; procedure, shortened: as §1
EKVX = assay: Antitumor activity against human EKVX cells assessed as growth inhibition at 10 uM relative to control; procedure, shortened: as §1
SR = assay: Antitumor activity against human SR cells assessed as growth inhibition at 10 uM relative to control; procedure, shortened: as §2
786-0 = assay: Antitumor activity against human 786-0 cells assessed as growth inhibition at 10 uM relative to control; procedure, shortened: as §1
A549 = assay: Antitumor activity against human A549 cells assessed as growth inhibition at 10 uM relative to control; procedure, shortened: as §1
SF-539 = assay: Antitumor activity against human SF-539 cells assessed as growth inhibition at 10 uM relative to control; procedure, shortened: as §1
NCI-H226 = assay: Antitumor activity against human NCI-H226 cells assessed as growth inhibition at 10 uM relative to control; procedure, shortened: as §1
T47D = assay: Antitumor activity against human T47D cells assessed as growth inhibition at 10 uM relative to control; procedure, shortened: as §2
RXF 393 = assay: Antitumor activity against human RXF 393 cells assessed as growth inhibition at 10 uM relative to control; procedure, shortened: as §1
UO-31 = assay: Antitumor activity against human UO-31 cells assessed as growth inhibition at 10 uM relative to control; procedure, shortened: as §2
U-251 = assay: Antitumor activity against human U-251 cells assessed as growth inhibition at 10 uM relative to control; procedure, shortened: as §2
Hs-578T = assay: Antitumor activity against human Hs-578T cells assessed as growth inhibition at 10 uM relative to control; procedure, shortened: as §1
SK-MEL-2 = assay: Antitumor activity against human SK-MEL-2 cells assessed as growth inhibition at 10 uM relative to control; procedure, shortened: as §1
UACC-62 = assay: Antitumor activity against human UACC-62 cells assessed as growth inhibition at 10 uM relative to control; procedure, shortened: as §2
A498 = assay: Antitumor activity against human A498 cells assessed as growth inhibition at 10 uM relative to control; procedure, shortened: as §1
NCI-H322M = assay: Antitumor activity against human NCI-H322M cells assessed as growth inhibition at 10 uM relative to control; procedure, shortened: as §1
SK-OV-3 = assay: Antitumor activity against human SK-OV-3 cells assessed as growth inhibition at 10 uM relative to control; procedure, shortened: as §2
LOX IMVI = assay: Antitumor activity against human LOX IMVI cells assessed as growth inhibition at 10 uM relative to control; procedure, shortened: as §1
ACHN = assay: Antitumor activity against human ACHN cells assessed as growth inhibition at 10 uM relative to control; procedure, shortened: as §1
NCI-H522 = assay: Antitumor activity against human NCI-H522 cells assessed as growth inhibition at 10 uM relative to control; procedure, shortened: as §1
HCC 2998 = assay: Antitumor activity against human HCC 2998 cells assessed as growth inhibition at 10 uM relative to control; procedure, shortened: as §1
SN12C = assay: Antitumor activity against human SN12C cells assessed as growth inhibition at 10 uM relative to control; procedure, shortened: as §2
CCRF-CEM = assay: Antitumor activity against human CCRF-CEM cells assessed as growth inhibition at 10 uM relative to control; procedure, shortened: as §1
MDA-MB-231 = assay: Antitumor activity against human MDA-MB-231 cells assessed as growth inhibition at 10 uM relative to control; procedure, shortened: as §1
MDA-MB-435 = assay: Antitumor activity against human MDA-MB-435 cells assessed as growth inhibition at 10 uM relative to control; procedure, shortened: as §1
BT-549 = assay: Antitumor activity against human BT-549 cells assessed as growth inhibition at 10 uM relative to control; procedure, shortened: as §1
COLO 205 = assay: Antitumor activity against human COLO 205 cells assessed as growth inhibition at 10 uM relative to control; procedure, shortened: as §1
SF-268 = assay: Antitumor activity against human SF-268 cells assessed as growth inhibition at 10 uM relative to control; procedure, shortened: as §1
OVCAR-5 = assay: Antitumor activity against human OVCAR-5 cells assessed as growth inhibition at 10 uM relative to control; procedure, shortened: as §1
HT-29 = assay: Antitumor activity against human HT-29 cells assessed as growth inhibition at 10 uM relative to control; procedure, shortened: as §1
SNB-19 = assay: Antitumor activity against human SNB-19 cells assessed as growth inhibition at 10 uM relative to control; procedure, shortened: as §2
HCT-15 = assay: Antitumor activity against human HCT-15 cells assessed as growth inhibition at 10 uM relative to control; procedure, shortened: as §1
IGROV-1 = assay: Antitumor activity against human IGROV-1 cells assessed as growth inhibition at 10 uM relative to control; procedure, shortened: as §1
NCI/ADR-RES = assay: Antitumor activity against human NCI-ADR-RES cells assessed as growth inhibition at 10 uM relative to control; procedure, shortened: as §1
PC-3 = assay: Antitumor activity against human PC-3 cells assessed as growth inhibition at 10 uM relative to control; procedure, shortened: as §1
SK-MEL-5 = assay: Antitumor activity against human SK-MEL-5 cells assessed as growth inhibition at 10 uM relative to control; procedure, shortened: as §2
SK-MEL-28 = assay: Antitumor activity against human SK-MEL-28 cells assessed as growth inhibition at 10 uM relative to control; procedure, shortened: as §2
MOLT-4 = assay: Antitumor activity against human MOLT-4 cells assessed as growth inhibition at 10 uM relative to control; procedure, shortened: as §1
NCI-H23 = assay: Antitumor activity against human NCI-H23 cells assessed as growth inhibition at 10 uM relative to control; procedure, shortened: as §1
HL-60 = assay: Antitumor activity against human HL-60 cells assessed as growth inhibition at 10 uM relative to control; procedure, shortened: as §1

In the case of `N#Cc1c(-c2ccc(Cl)cc2)nc(N2NC(=O)CC2=N)nc1N1CCOCC1`, the inhibition of growth at 10 µM (NCI-H460) was under 1%, the inhibition of growth at 10 µM (OVCAR-8) was under 1% and the inhibition of growth at 10 µM (DU-145) was under 1%. It also gave an inhibition of growth at 10 µM (K562) of under 1%, an inhibition of growth at 10 µM (CAKI-1) of under 1% and an inhibition of growth at 10 µM (TK-10) of under 1%. For the same compound, the inhibition of growth at 10 µM (MCF7) was 1%, the inhibition of growth at 10 µM (EKVX) was under 1% and the inhibition of growth at 10 µM (SR) was under 1%. It also gave an inhibition of growth at 10 µM (786-0) of under 1%, an inhibition of growth at 10 µM (A549) of under 1% and an inhibition of growth at 10 µM (SF-539) of under 1%. The inhibition of growth at 10 µM (NCI-H226) was under 1%, the inhibition of growth at 10 µM (T47D) was under 1% and the inhibition of growth at 10 µM (RXF 393) was under 1%. The inhibition of growth at 10 µM (UO-31) was 24.6%, the inhibition of growth at 10 µM (U-251) was under 1% and the inhibition of growth at 10 µM (Hs-578T) was under 1%. It also gave an inhibition of growth at 10 µM (SK-MEL-2) of under 1%, an inhibition of growth at 10 µM (UACC-62) of 86.2% and an inhibition of growth at 10 µM (A498) of 34.3%. It also gave an inhibition of growth at 10 µM (NCI-H322M) of under 1%, an inhibition of growth at 10 µM (SK-OV-3) of under 1% and an inhibition of growth at 10 µM (LOX IMVI) of under 1%. For the same compound, the inhibition of growth at 10 µM (ACHN) was under 1%, the inhibition of growth at 10 µM (NCI-H522) was 13.6% and the inhibition of growth at 10 µM (HCC 2998) was under 1%. For the same compound, the inhibition of growth at 10 µM (SN12C) was under 1%, the inhibition of growth at 10 µM (CCRF-CEM) was under 1% and the inhibition of growth at 10 µM (MDA-MB-231) was under 1%. The inhibition of growth at 10 µM (MDA-MB-435) was under 1%, the inhibition of growth at 10 µM (BT-549) was under 1% and the inhibition of growth at 10 µM (COLO 205) was under 1%. It also gave an inhibition of growth at 10 µM (SF-268) of under 1%, an inhibition of growth at 10 µM (OVCAR-5) of under 1% and an inhibition of growth at 10 µM (HT-29) of under 1%. The inhibition of growth at 10 µM (SNB-19) was under 1%, the inhibition of growth at 10 µM (HCT-15) was under 1% and the inhibition of growth at 10 µM (IGROV-1) was under 1%. For the same compound, the inhibition of growth at 10 µM (NCI/ADR-RES) was under 1%, the inhibition of growth at 10 µM (PC-3) was under 1% and the inhibition of growth at 10 µM (SK-MEL-5) was under 1%. The inhibition of growth at 10 µM (SK-MEL-28) was under 1%, the inhibition of growth at 10 µM (MOLT-4) was under 1% and the inhibition of growth at 10 µM (NCI-H23) was under 1%. It also gave an inhibition of growth at 10 µM (HL-60) of under 1%.
